In brackets after ≈: the same amount, converted by molar mass.
Experiments:
[1] = Concentration of liberated compound in serum after 60 min at the dose of 50 mg/kg (po).; type: functional, organism-based; parameters: dose 50 mg/kg
Procedure, shortened: (§1)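 ddY male mice (20–25 g, five per group) got 50 mg/kg orally as a 0.5% CMC suspension and were killed by bleeding at 30, 60, 120 or 240 min. Serum was taken after centrifugation at 3000 rpm, 20 min, 4 °C, and deproteinised with 5% aqueous trichloroacetic acid. The released parent quinolone was measured by HPLC with UV detection on an ODS column. Mean ± SE.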

[2] = Concentration of liberated compound in serum after 120 min at the dose of 50 mg/kg (po).; type: functional, organism-based; parameters: dose 50 mg/kg; procedure, shortened: as §1
[3] = Concentration of liberated compound in serum after 240 min at the dose of 50 mg/kg (po).; type: functional, organism-based; parameters: dose 50 mg/kg; procedure, shortened: as §1
[4] = Concentration of liberated compound in serum after 30 min at the dose of 50 mg/kg (po).; type: ADME, organism-based; parameters: dose 50 mg/kg; settings: in vivo, 0.5 h
Procedure, shortened: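 ddY male mice (20–25 g, five per group) given 50 mg/kg orally as a suspension in 0.5% CMC and killed by bleeding at 30 min. Serum was separated by centrifugation (3000 rpm, 20 min, 4 °C) and deproteinized with 5% aqueous trichloroacetic acid. Liberated NFLX was quantified by reversed-phase (ODS) HPLC with UV detection. Values are mean ± SE.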

Bacillus subtilis = test: In vitro antibacterial activity against Bacillus subtilis ATCC 6633; type: functional
Procedure, shortened: (§2)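 MIC measured by 2-fold serial agar dilution. The growth medium is given as Mueller–Hinton agar in the text and as sensitivity test agar in the table footnote. Value reported in µg/mL.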

Klebsiella pneumoniae = test: In vitro antibacterial activity against Klebsiella pneumoniae PCI-602; type: functional; procedure, shortened: as §2
[5] = Acute toxicity on intravenous injection in mice; type: organism-based; settings: mouse, in vivo
Procedure, shortened: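 ddY male mice (20–25 g, five per group) given compound by intravenous injection. Compound was dissolved in 1 N NaOH, then brought up in phosphoric acid–saline buffer (pH 7.2). LD50 was determined 7 days later by the Weil method.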

[6] = Acute toxicity on oral administration in mice; type: organism-based; settings: mouse, in vivo
Procedure, shortened: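 ddY male mice (20–25 g, five per group) were dosed orally with a suspension in 0.5% sodium carboxymethylcellulose. LD50 was determined 7 days later by the Weil method.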

Pseudomonas aeruginosa = test: In vitro antibacterial activity against Pseudomonas aeruginosa IFO 3445; type: functional; procedure, shortened: as §2
Proteus vulgaris = test: In vitro antibacterial activity against Proteus vulgaris OX-19; type: functional; procedure, shortened: as §2
[7] = tested on: Staphylococcus epidermidis; test: In vitro antibacterial activity against Staphylococcus epidermidis IAM 1296; type: functional; procedure, shortened: as §2
Serratia = test: (§3) In vitro antibacterial activity against Serratia; type: functional
Procedure, shortened: (§4)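 MIC by 2-fold agar dilution on sensitivity test agar (Mueller–Hinton agar per text), in µg/mL.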

Salmonella typhimurium = test: In vitro antibacterial activity against Salmonella Typhimurium IID 971; type: functional, Salmonella enterica subsp. enterica serovar Typhimurium; settings: Salmonella enterica; procedure, shortened: as §2
Staphylococcus aureus [8] = test: In vitro antibacterial activity against […] aureus IID 803 -; type: functional; procedure, shortened: as §2
Staphylococcus aureus [9] = test: In vitro antibacterial activity against Staphylococcus aureus FDA […] JC-1; type: functional; procedure, shortened: as §4
Escherichia coli [10] = test: (§5) In vitro antibacterial activity against Escherichia coli NHJ JC-2; type: functional, escherichia colin; procedure, shortened: as §4
Escherichia coli [11] = test: In vitro antibacterial activity against Escherichia coli KC-14
Escherichia coli [12] = test: In vivo antibacterial activity against Escherichia coli KC-14 (po); type: functional
Procedure, shortened: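 Oral protection test in mice infected with E. coli KC-14. Compound suspended in 0.5% sodium CMC and given orally 1 h after infection. ED50 (mg/kg) calculated from cumulative mortality on day 7 after infection by the shortened Weil method, with 95% confidence limits.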

Serratia marcescens = test: as §3; type: functional; procedure, shortened: as §2
Escherichia coli [13] = test: as §5; type: functional, escherichia colin; procedure, shortened: as §2; remark: listed apart in the source
Staphylococcus aureus [14] = test: In vitro antibacterial activity against Staphylococcus aureus FDA 209P JC-1; type: functional; procedure, shortened: as §2

Structure (SMILES) | MIC (Bacillus subtilis) | MIC (Klebsiella pneumoniae) | LD50 [5] | LD50 [6] | MIC (Pseudomonas aeruginosa) | MIC (Proteus vulgaris) | MIC [7] | MIC (Serratia) | MIC (Salmonella typhimurium) | MIC (Staphylococcus aureus [8]) | MIC (Staphylococcus aureus [9]) | MIC (Escherichia coli [10]) | MIC (Escherichia coli [11]) | ED50 (Escherichia coli [12]) | MIC (Serratia marcescens) | other results
CCn1cc(C(=O)O)c(=O)c2cc(F)c(N3CCNCC3)cc21 [NORFLOXACIN] | 0.39 µg/mL (≈ 1.22 µM) | 0.1 µg/mL (≈ 0.313 µM) | 314 mg/kg | > 4000 mg/kg | 1.56 µg/mL (≈ 4.89 µM) | 0.1 µg/mL (≈ 0.313 µM) | 3.13 µg/mL (≈ 9.8 µM) | 0.39 µg/mL (≈ 1.22 µM) | 0.05 µg/mL (≈ 0.157 µM) | 1.56 µg/mL (≈ 4.89 µM) | 0.39 µg/mL (≈ 1.22 µM) | 0.2 µg/mL (≈ 0.626 µM) | 0.2 µg/mL (≈ 0.626 µM) |  |  | Concentration [1]: 2.8 µg/mL; Concentration [2]: 1.09 µg/mL; Concentration [3]: 0.47 µg/mL; Concentration [4]: 4140 ng/mL
O=C(O)c1cn(C2CC2)c2cc(N3CCN(O)CC3)c(F)cc2c1=O | 0.39 µg/mL (≈ 1.12 µM) | 0.025 µg/mL (≈ 0.072 µM) |  | > 4000 mg/kg | 1.56 µg/mL (≈ 4.49 µM) | 0.05 µg/mL (≈ 0.144 µM) | 1.56 µg/mL (≈ 4.49 µM) |  | 0.025 µg/mL (≈ 0.072 µM) | 0.78 µg/mL (≈ 2.25 µM) | 0.39 µg/mL (≈ 1.12 µM) | 0.1 µg/mL (≈ 0.288 µM) | 0.025 µg/mL (≈ 0.072 µM) | 0.37 mg/kg | 0.78 µg/mL (≈ 2.25 µM) | 
O=C(O)c1cn(C2CC2)c2cc(N3CCNCC3)c(F)cc2c1=O [CIPROFLOXACIN] | 0.39 µg/mL (≈ 1.18 µM) | 0.025 µg/mL (≈ 0.0754 µM) |  |  | 0.78 µg/mL (≈ 2.35 µM) | 0.05 µg/mL (≈ 0.151 µM) | 1.56 µg/mL (≈ 4.71 µM) | 0.2 µg/mL (≈ 0.604 µM) | 0.025 µg/mL (≈ 0.0754 µM) | 0.78 µg/mL (≈ 2.35 µM) | 0.39 µg/mL (≈ 1.18 µM) |  | 0.0125 µg/mL (≈ 0.0377 µM) | 0.84 mg/kg |  | 
CCn1cc(C(=O)O)c(=O)c2cc(F)c(N3CCN(O)CC3)cc21 | 0.2 µg/mL (≈ 0.596 µM) | 0.05 µg/mL (≈ 0.149 µM) | > 500 mg/kg | > 4000 mg/kg | 12.5 µg/mL (≈ 37.3 µM) | 0.05 µg/mL (≈ 0.149 µM) | 6.25 µg/mL (≈ 18.6 µM) |  | 0.1 µg/mL (≈ 0.298 µM) | 1.56 µg/mL (≈ 4.65 µM) |  |  | 0.39 µg/mL (≈ 1.16 µM) |  | 3.13 µg/mL (≈ 9.33 µM) | MIC (Escherichia coli [13]): 1.56 µg/mL (≈ 4.65 µM); MIC (Staphylococcus aureus [14]): 0.78 µg/mL (≈ 2.33 µM)
